# Assay results: ChEMBL document CHEMBL1671709, “Small-molecule screening using a whole-cell viral replication reporter gene assay identifies 2-{[2-(benzoylamino)benzoyl]amino}-benzoic acid as a novel antiadenoviral compound” (Antimicrob Agents Chemother, 2010)
# Active and inactive are the calls of the source. No cut-off for these calls is given here.
# Assays:
# K562 = test: Cytotoxicity against human K562 cells assessed as dead cells at 15 uM after 24 hrs using PI by FACS analysis; assay type: cell-based; settings: k562, 24 h
# In short: (§1)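 A549 cells (2×10^5) seeded the day before in DMEM with 1% FBS; K562 cells (200,000) in RPMI 1640 with 5% FBS added just before compound. Compound at 5 and 15 µM, DMSO <1%, 24 h at 37 °C, 5% CO2. Cells washed, resuspended in PBS with 1 µg propidium iodide; dead cells counted by flow cytometry. Two independent duplicate experiments.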
# [1] = Cytotoxicity against human A549 cells by XTT assay; assay type: cell-based
# In short: (§2)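 About 50,000 A549 cells seeded the day before; compound titrated in DMEM with 1% FBS for 24 h. XTT then added and incubated 2 h at 37 °C, with absorbance read at 450 nm. CC50 is the concentration leaving 50% of cells viable. Selectivity index is CC50 divided by the QPCR EC50 for each virus. Three independent duplicate experiments.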
# A549 [2] = test: Cytotoxicity against human A549 cells assessed as dead cells at 15 uM after 24 hrs using PI by FACS analysis; assay type: cell-based; settings: a549, 24 h; in short: as §1
# [3] = Selectivity index, ratio of CC50 for human A549 cells to EC50 for Human adenovirus type 11p; assay type: toxicity, cell-based; settings: read-out: Selectivity Index; in short: as §2
# [4] = Cytotoxicity against human K562 cells assessed as viable cells after 24 hrs by MTT assay; assay type: cell-based; settings: read-out: Activity
# In short: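 K562 cells (50,000/well) in phenol-red-free RPMI with 5% FBS, compound at 50 µM final (serial 25–0.78 µM in triplicate for dose-response), 24 h at 37 °C, 5% CO2, after the GFP fluorescence read. MTT added for 2 h, formazan dissolved in acidic isopropanol/Triton X-100, absorbance at 570 nm.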
# [5] = Antiviral activity against Human adenovirus type 11p in human K562 cells harboring green fluorescent protein-expressing RCAd11pGFP vector assessed as inhibition of RCAd11pGFP genome expression; assay type: functional, cell-based, Human adenovirus 11p; settings: Human mastadenovirus B
# In short: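 K562 cells (50,000/well) in phenol-red-free RPMI with 5% FBS, infected with RCAd11pGFP at 1 pg/cell. The 5 mM DMSO stock was diluted 1:1 serially from 25 to 0.78 µM, with final DMSO <1%, run in triplicate.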
# Human adenovirus 5 [6] = test: Antiviral activity against Human adenovirus type 5 infected in human A549 cells assessed as inhibition of viral replication by QPCR at 15 uM after 24 hrs; assay type: functional, organism-based
# In short: (§3)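 A549 cells (~10^5/well) seeded the day before; compound (0.5–15 µM) and 1 pg Ad virions per cell added together in DMEM with 1% FBS, final DMSO <1%. After 24 h at 37 °C, 5% CO2, cells harvested and DNA extracted. Viral genomes quantified by real-time PCR against Ad5 DNA standard curves, normalized to cellular RNase P. EC50 taken as 50% inhibition of replication; three independent duplicate experiments.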
# Human adenovirus 5 [7] = test: Antiviral activity against Human adenovirus type 5 F2853-5b infected in A549 cells assessed as inhibition of DNA replication by QPCR assay; assay type: functional, organism-based; settings: Human mastadenovirus C
# In short: (§4)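 A549 cells (about 10^5/well) were seeded the day before. Compound (0.5–15 µM, DMSO <1%) and 1 pg virions/cell were added together in DMEM with 1% FBS and held 24 h at 37°C. DNA was then extracted and viral genomes counted by TaqMan QPCR (AdDF probe, Ad5 or Ad11 DNA standards 5–5×10^5 copies), normalized to RNase P. EC50 is the 50% replication inhibition point, from at least two independent duplicate experiments.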
# [8] = Antiviral activity against Human adenovirus type 11p slobitski infected in A549 cells assessed as inhibition of DNA replication by QPCR assay; assay type: functional, cell-based, Human adenovirus 11p; settings: Human mastadenovirus B; in short: as §4
# [9] = Antiviral activity against Human adenovirus type 11p in human K562 cells harboring green fluorescent protein-expressing RCAd11pGFP vector assessed as inhibition of RCAd11pGFP genome expression at 50 uM relative to untreated control; assay type: functional, Human adenovirus 11p; settings: Human mastadenovirus B
# In short: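 Single-point screen done once in K562 cells (50,000/well) in phenol-red-free RPMI with 5% FBS, with RCAd11pGFP at 1 pg/cell. Compound was at 50 µM final, from a 5 mM DMSO stock. Each plate held six DMSO-only uninfected wells and six infected DMSO wells. After 24 h at 37°C in 5% CO2, GFP fluorescence was read at 485 nm, then MTT viability.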
# [10] = Cytotoxicity against human Fibroblast cells assessed as dead cells at 15 uM after 24 hrs using PI by FACS analysis; assay type: cell-based
# [11] = Antiviral activity against Human adenovirus type 11p infected in human A549 cells assessed as inhibition of viral replication by QPCR after 24 hrs; assay type: functional, cell-based, Human adenovirus 11p; settings: Human mastadenovirus B, A549, 24 h; in short: as §3
# [12] = Selectivity index, ratio of CC50 for human A549 cells to EC50 for Human adenovirus type 5; assay type: toxicity, cell-based; settings: read-out: Selectivity Index; in short: as §2
# A549 [13] = test: Antiviral activity against Human adenovirus type 11p slobitski infected in human A549 cells assessed as inhibition of hexon protein expression after 24 hrs using propidium iodide by FACS analysis; assay type: functional, cell-based; settings: Human adenovirus 11p, in the assay text read “using anti-hexon monoclonal antibody” for “using propidium iodide”
# In short: (§5)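 A549 cells (~2×10^5) seeded the day before. Compound (5 and 15 µM) added together with virus, 1 pg Ad5 or 0.5 pg Ad11p virions per cell, in DMEM with 1% FBS, DMSO <1%. After 24 h at 37 °C cells fixed in 2% paraformaldehyde and permeabilized with saponin. Stained with anti-hexon mouse monoclonal then Alexa Fluor 488 anti-mouse; read by flow cytometry. Two independent duplicate experiments.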
# [14] = Antiviral activity against Human adenovirus type 4 RI-67 infected in A549 cells assessed as inhibition of DNA replication by QPCR assay; assay type: functional, cell-based, Human adenovirus 4; settings: Human mastadenovirus E, RI-67, A549; in short: as §4
# A549 [15] = test: Antiviral activity against Human adenovirus type 11p in human A549 cells harboring green fluorescent protein-expressing RCAd11pGFP vector assessed as inhibition of RCAd11pGFP genome expression; assay type: functional, cell-based; settings: Human adenovirus 11p
# [16] = Antiviral activity against Human adenovirus type 31 1315/63 infected in A549 cells assessed as inhibition of DNA replication by QPCR assay; assay type: functional, cell-based, Human adenovirus 31; settings: Human mastadenovirus A, 1315/63, A549; in short: as §4
# Human adenovirus 5 [17] = test: Antiviral activity against Human adenovirus type 5 infected in human A549 cells assessed as inhibition of viral replication by QPCR at 5 uM after 24 hrs; assay type: functional, organism-based; in short: as §3
# Human adenovirus D37 = test: Antiviral activity against Human adenovirus type 37 1477 infected in A549 cells assessed as inhibition of DNA replication by QPCR assay; assay type: functional, organism-based; settings: Human mastadenovirus D, 1477, A549; in short: as §4
# A549 [18] = test: Inhibition of [35S]-labeled Human adenovirus type 11p slobitski binding to human A549 cells at 15 uM; assay type: functional, cell-based; settings: Human adenovirus 11p
# In short: (§6)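 A549 cells detached with 0.05% EDTA, allowed to recover 1 h, then suspended in PBS with 1% FBS and 0.01% NaN3 (200,000/well) on ice. Compound at 5 and 15 µM final, DMSO <1%, plus 5 pg 35S-labeled Ad5 or Ad11p virions per cell, rocked 1 h on ice. Cells washed three times; bound radioactivity counted by liquid scintillation. Three independent duplicate experiments.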
# Human adenovirus 5 [19] = test: Antiviral activity against Human adenovirus type 5 F2853-5b infected in human A549 cells assessed as inhibition of hexon protein expression after 24 hrs using propidium iodide by FACS analysis; assay type: functional, organism-based; settings: in the assay text read “using anti-hexon monoclonal antibody” for “using propidium iodide”; in short: as §5
# Human adenovirus 5 [20] = test: Inhibition of [35S]-labeled Human adenovirus type 5 F2853-5b binding to human A549 cells at 15 uM; assay type: functional, organism-based; in short: as §6
# [21] = Antiviral activity against Human adenovirus type 41 Tak infected in A549 cells assessed as inhibition of DNA replication by QPCR assay; assay type: functional, cell-based, Human adenovirus 41; settings: Human mastadenovirus F; in short: as §4
# Human adenovirus 5 [22] = test: Antiviral activity against Human adenovirus type 5 infected in human A549 cells assessed as inhibition of viral replication by QPCR after 24 hrs; assay type: functional, organism-based; settings: Human mastadenovirus C, A549, 24 h; in short: as §3
smiles,measurement,setting,value
O=C(Nc1ccccc1C(=O)Nc1ccccc1C(=O)O)c1ccccc1,Activity,K562,< 2%
same,CC50,[1],199 µM
same,Activity,A549 [2],< 2%
same,selectivity ratio,[3],68
same,viability at 24 h,[4],100%
same,EC50,[5],28.6 µM
same,inhibition,Human adenovirus 5 [6],Active
same,EC50,Human adenovirus 5 [7],3.7 µM
same,EC50,[8],2.9 µM
same,inhibition at 50 µM,[9],100%
same,Activity,[10],< 2%
same,EC50,[11],2.9 µM
same,selectivity ratio,[12],54
same,inhibition,A549 [13],Dose-dependent effect
same,EC50,[14],3.6 µM
same,inhibition,A549 [15],Active
same,EC50,[16],3.9 µM
same,inhibition,Human adenovirus 5 [17],Active
same,EC50,Human adenovirus D37,4.7 µM
same,inhibition,A549 [18],inactive
same,inhibition,Human adenovirus 5 [19],Dose-dependent effect
same,inhibition,Human adenovirus 5 [20],inactive
same,EC50,[21],2.4 µM
same,EC50,Human adenovirus 5 [22],3.7 µM
O=C(Nc1ccccc1C(=O)Nc1ccccc1C(=O)Nc1ccccc1C(=O)O)c1ccccc1,inhibition,Human adenovirus 5 [6],inactive
same,inhibition,Human adenovirus 5 [17],inactive
O=C(Nc1ccccc1C(=O)O)c1ccccc1,inhibition,Human adenovirus 5 [6],inactive
same,inhibition,Human adenovirus 5 [17],inactive
Nc1ccn(C[C@@H](CO)OCP(=O)(O)O)c(=O)n1 [CIDOFOVIR],EC50,Human adenovirus 5 [7],19.9 µM
same,EC50,[8],16.5 µM
